ChEMBL document CHEMBL3351625, “Ethyl 2-(benzylidene)-7-methyl-3-oxo-2,3-dihydro-5H-thiazolo[3,2-a]pyrimidine-6-carboxylate analogues as a new scaffold for protein kinase casein kinase 2 inhibitor” (Bioorg Med Chem, 2014)

Key:
[1] = biological target: T1, Serine/threonine-protein kinase Chk1 (Homo sapiens) (UniProt O14757); experiment: Inhibition of human CHK1 assessed as residual activity at 10 uM by KinaseProfiler assay
T1 sequence (whole entry): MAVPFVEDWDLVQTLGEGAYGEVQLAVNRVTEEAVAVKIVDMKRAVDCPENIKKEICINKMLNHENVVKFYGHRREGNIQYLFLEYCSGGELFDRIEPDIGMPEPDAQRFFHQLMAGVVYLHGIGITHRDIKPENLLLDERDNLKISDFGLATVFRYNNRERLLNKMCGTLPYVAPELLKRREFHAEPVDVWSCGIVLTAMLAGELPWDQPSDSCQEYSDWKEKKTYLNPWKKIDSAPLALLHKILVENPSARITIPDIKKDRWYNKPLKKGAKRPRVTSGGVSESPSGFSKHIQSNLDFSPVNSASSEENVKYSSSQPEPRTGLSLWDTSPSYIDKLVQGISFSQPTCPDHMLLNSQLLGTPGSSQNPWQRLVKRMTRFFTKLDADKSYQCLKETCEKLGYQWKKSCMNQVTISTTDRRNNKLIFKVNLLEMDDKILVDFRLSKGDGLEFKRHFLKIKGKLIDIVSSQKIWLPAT
Outline: (§1)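 Radioactive phosphorylation assays were run by an outsourced profiling service. Each of 31 human kinases was tested with inhibitor at 10 µM. Residual activity is expressed as a percentage of the mean activity in positive-control wells, which contained all reaction components except inhibitor plus DMSO as solvent control.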

Homo sapiens = species: Homo sapiens; experiment: Inhibition of human CK1 assessed as residual activity at 10 uM by KinaseProfiler assay; outline: as §1
[2] = biological target: Tyrosine-protein kinase CSK (Homo sapiens) (UniProt P41240); experiment: Inhibition of human CSK assessed as residual activity at 10 uM by KinaseProfiler assay; outline: as §1
[3] = biological target: Tyrosine-protein kinase Fgr (Homo sapiens) (UniProt P09769); experiment: Inhibition of human Fgr assessed as residual activity at 10 uM by KinaseProfiler assay; outline: as §1
[4] = biological target: Glycogen synthase kinase-3 beta (Homo sapiens) (UniProt P49841); experiment: Inhibition of human GSK3beta assessed as residual activity at 10 uM by KinaseProfiler assay; outline: as §1
[5] = biological target: Mitogen-activated protein kinase 8 (Homo sapiens) (UniProt P45983); experiment: Inhibition of human JNK1alpha1 assessed as residual activity at 10 uM by KinaseProfiler assay; outline: as §1
[6] = biological target: Tyrosine-protein kinase Lck (Homo sapiens) (UniProt P06239); experiment: Inhibition of human Lck assessed as residual activity at 10 uM by KinaseProfiler assay; outline: as §1
[7] = biological target: Tyrosine-protein kinase Lyn (Homo sapiens) (UniProt P07948); experiment: Inhibition of human Lyn assessed as residual activity at 10 uM by KinaseProfiler assay; outline: as §1
[8] = biological target: MAP kinase-activated protein kinase 2 (Homo sapiens) (UniProt P49137); experiment: Inhibition of human MAPKAP-K2 assessed as residual activity at 10 uM by KinaseProfiler assay; outline: as §1
[9] = biological target: T2, 3-phosphoinositide-dependent protein kinase 1 (Homo sapiens) (UniProt O15530); experiment: Inhibition of human PDK1 assessed as residual activity at 10 uM by KinaseProfiler assay; outline: as §1
T2 sequence (whole entry): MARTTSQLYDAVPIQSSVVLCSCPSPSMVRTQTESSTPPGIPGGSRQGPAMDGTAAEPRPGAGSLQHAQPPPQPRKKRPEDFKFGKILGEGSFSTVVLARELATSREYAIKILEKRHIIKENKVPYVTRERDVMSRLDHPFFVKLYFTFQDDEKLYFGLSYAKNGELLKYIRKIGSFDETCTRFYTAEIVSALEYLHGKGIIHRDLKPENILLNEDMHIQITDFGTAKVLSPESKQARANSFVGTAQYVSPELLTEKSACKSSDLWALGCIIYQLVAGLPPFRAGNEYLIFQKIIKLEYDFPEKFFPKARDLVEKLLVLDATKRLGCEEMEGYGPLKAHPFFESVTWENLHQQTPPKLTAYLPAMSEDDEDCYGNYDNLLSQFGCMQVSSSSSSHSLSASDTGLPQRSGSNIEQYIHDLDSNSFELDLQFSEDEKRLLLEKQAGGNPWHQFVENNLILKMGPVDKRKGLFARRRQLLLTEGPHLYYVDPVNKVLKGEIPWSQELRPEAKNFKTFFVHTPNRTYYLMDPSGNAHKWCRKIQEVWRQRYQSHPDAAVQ

[10] = biological target: RAC-alpha serine/threonine-protein kinase (Homo sapiens) (UniProt P31749); experiment: Inhibition of human PKBalpha assessed as residual activity at 10 uM by KinaseProfiler assay; outline: as §1
[11] = biological target: Mitogen-activated protein kinase 14 (Homo sapiens) (UniProt Q16539); experiment: Inhibition of human SAPK2a assessed as residual activity at 10 uM by KinaseProfiler assay; outline: as §1
[12] = biological target: Mitogen-activated protein kinase 11 (Homo sapiens) (UniProt Q15759); experiment: Inhibition of human SAPK2b assessed as residual activity at 10 uM by KinaseProfiler assay; outline: as §1
[13] = biological target: T3, Mitogen-activated protein kinase 12 (Homo sapiens) (UniProt P53778); experiment: Inhibition of human SAPK3 assessed as residual activity at 10 uM by KinaseProfiler assay; outline: as §1
T3 sequence (whole entry): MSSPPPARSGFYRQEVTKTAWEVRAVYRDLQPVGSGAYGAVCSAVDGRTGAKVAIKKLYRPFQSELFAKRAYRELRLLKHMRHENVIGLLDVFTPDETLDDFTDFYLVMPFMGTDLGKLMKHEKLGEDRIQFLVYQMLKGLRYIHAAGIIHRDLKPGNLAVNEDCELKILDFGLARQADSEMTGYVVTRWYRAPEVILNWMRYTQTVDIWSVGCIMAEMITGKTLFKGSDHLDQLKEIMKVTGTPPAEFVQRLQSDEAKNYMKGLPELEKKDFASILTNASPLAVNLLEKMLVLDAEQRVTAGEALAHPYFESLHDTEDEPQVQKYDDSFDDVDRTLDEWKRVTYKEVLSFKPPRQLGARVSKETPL

[14] = biological target: T4, Mitogen-activated protein kinase 13 (Homo sapiens) (UniProt O15264); experiment: Inhibition of human SAPK4 assessed as residual activity at 10 uM by KinaseProfiler assay; outline: as §1
T4 sequence (whole entry): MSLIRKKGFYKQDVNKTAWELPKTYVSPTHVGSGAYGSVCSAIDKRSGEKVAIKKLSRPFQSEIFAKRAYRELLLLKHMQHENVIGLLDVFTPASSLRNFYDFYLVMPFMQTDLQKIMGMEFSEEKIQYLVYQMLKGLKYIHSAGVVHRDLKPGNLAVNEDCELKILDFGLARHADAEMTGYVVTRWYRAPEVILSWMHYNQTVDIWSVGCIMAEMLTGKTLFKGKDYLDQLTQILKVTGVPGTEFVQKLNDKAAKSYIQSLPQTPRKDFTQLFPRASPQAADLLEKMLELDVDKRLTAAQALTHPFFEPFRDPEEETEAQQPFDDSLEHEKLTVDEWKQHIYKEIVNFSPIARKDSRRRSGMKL

[15] = biological target: Tyrosine-protein kinase SYK (Homo sapiens) (UniProt P43405); experiment: Inhibition of human Syk assessed as residual activity at 10 uM by KinaseProfiler assay; outline: as §1

Mitogen-activated protein kinase 14 (Homo sapiens), sequence (Q16539 whole entry): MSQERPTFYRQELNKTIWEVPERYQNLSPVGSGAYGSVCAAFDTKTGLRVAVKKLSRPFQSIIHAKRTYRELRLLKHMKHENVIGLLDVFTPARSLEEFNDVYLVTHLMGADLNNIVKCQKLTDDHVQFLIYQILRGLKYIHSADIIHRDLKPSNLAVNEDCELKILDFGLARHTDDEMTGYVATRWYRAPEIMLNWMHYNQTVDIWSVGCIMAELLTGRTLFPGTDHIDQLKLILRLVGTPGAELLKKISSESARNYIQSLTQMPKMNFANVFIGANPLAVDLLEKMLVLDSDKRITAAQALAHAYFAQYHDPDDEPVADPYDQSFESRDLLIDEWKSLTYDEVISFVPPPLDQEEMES
Mitogen-activated protein kinase 8 (Homo sapiens), sequence (P45983 whole entry): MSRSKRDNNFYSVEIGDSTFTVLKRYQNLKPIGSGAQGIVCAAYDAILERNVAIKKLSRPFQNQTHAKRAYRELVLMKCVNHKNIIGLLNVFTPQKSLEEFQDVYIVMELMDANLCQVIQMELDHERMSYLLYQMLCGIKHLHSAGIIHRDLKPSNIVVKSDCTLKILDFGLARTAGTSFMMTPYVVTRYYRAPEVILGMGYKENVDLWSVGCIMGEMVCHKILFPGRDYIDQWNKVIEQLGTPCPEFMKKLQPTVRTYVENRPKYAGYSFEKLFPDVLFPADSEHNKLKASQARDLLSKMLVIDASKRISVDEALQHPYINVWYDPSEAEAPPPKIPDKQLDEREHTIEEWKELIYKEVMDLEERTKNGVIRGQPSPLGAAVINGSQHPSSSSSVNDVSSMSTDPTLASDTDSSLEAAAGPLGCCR
Tyrosine-protein kinase Lyn (Homo sapiens), sequence (P07948 2-512 limits assumed): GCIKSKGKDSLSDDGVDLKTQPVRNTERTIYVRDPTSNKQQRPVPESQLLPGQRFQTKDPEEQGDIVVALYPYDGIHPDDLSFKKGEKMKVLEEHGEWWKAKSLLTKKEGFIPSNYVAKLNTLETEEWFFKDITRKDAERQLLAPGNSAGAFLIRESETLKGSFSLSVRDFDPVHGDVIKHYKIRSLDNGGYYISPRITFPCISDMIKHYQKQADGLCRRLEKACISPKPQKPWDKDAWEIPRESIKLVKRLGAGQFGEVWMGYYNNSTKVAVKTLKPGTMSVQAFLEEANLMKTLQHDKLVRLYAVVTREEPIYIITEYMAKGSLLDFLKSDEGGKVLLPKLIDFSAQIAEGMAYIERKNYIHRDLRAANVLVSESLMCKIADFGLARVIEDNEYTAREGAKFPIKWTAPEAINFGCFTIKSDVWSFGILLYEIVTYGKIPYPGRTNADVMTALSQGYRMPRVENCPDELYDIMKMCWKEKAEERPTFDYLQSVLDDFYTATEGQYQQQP
Tyrosine-protein kinase Fgr (Homo sapiens), sequence (P09769 2-529 limits assumed): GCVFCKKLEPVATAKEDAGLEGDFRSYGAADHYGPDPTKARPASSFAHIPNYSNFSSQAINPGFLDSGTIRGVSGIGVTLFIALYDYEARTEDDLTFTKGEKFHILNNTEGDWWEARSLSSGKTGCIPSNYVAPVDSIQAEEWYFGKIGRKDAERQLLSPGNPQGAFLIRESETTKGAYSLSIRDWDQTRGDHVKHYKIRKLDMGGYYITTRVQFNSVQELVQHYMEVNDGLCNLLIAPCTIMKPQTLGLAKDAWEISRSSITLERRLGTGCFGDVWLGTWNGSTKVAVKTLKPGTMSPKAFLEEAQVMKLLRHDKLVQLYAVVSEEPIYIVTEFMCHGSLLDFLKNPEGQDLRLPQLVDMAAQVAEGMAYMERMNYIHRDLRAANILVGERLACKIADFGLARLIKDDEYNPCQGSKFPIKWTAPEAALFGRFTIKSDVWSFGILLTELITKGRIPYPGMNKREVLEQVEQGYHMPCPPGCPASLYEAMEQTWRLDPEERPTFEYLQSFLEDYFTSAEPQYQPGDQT
MAP kinase-activated protein kinase 2 (Homo sapiens), sequence (P49137 whole entry, looked up): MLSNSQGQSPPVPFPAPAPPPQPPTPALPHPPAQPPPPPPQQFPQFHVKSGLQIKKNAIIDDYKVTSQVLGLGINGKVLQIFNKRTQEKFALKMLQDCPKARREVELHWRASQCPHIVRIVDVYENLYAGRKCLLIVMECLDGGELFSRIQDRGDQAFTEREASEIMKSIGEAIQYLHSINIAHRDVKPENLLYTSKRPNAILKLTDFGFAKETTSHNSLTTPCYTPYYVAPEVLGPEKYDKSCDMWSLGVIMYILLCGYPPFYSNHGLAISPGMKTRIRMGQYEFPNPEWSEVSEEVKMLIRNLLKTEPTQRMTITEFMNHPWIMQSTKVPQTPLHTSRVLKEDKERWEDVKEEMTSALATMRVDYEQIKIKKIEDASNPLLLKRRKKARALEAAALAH
Tyrosine-protein kinase CSK (Homo sapiens), sequence (P41240 2-450 limits assumed): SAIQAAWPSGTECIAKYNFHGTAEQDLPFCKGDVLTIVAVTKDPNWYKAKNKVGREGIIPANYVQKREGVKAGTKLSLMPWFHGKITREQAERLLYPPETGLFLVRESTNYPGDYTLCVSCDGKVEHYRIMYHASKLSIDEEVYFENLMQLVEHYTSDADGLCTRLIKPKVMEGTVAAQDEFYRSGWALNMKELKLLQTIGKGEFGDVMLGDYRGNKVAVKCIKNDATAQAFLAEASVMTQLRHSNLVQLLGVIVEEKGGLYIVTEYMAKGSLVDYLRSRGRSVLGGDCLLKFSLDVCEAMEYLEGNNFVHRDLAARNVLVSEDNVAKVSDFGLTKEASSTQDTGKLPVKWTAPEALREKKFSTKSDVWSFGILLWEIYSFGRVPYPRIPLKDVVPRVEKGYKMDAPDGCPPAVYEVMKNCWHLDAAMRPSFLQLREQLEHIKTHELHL
Mitogen-activated protein kinase 11 (Homo sapiens), sequence (Q15759 whole entry): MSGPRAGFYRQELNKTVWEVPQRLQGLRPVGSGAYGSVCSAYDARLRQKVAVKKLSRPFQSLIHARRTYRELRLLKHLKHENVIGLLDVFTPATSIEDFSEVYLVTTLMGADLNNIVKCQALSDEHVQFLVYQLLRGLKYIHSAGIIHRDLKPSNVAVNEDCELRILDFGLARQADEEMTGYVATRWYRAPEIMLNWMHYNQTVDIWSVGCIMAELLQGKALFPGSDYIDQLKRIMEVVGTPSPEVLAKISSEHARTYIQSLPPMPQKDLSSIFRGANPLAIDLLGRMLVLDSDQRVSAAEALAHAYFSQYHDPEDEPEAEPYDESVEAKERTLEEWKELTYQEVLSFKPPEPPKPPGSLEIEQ
Tyrosine-protein kinase Lck (Homo sapiens), sequence (P06239 2-509 limits assumed): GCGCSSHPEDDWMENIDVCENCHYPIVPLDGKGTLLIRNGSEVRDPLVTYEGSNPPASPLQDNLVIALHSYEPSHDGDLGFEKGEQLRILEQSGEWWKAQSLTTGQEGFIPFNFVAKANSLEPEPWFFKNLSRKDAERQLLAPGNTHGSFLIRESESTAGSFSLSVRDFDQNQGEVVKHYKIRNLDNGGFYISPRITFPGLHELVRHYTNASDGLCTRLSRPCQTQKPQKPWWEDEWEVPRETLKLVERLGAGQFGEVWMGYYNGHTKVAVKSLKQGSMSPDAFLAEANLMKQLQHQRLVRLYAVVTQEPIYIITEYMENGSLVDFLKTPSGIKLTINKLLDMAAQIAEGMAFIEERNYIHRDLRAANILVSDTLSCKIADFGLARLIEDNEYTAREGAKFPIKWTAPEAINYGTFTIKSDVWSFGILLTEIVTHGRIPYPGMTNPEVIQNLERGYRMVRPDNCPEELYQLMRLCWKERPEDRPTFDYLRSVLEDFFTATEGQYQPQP
Glycogen synthase kinase-3 beta (Homo sapiens), sequence (P49841 whole entry, looked up): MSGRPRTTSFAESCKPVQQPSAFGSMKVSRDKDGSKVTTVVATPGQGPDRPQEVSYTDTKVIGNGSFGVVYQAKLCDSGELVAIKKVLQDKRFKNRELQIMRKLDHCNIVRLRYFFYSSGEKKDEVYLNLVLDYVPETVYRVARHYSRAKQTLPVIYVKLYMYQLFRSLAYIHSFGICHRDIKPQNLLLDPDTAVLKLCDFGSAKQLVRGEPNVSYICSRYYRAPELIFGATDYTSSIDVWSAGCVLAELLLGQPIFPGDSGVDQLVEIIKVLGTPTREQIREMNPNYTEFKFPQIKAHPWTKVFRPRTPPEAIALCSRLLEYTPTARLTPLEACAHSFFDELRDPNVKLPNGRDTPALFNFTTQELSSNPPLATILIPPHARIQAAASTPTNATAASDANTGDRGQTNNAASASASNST
RAC-alpha serine/threonine-protein kinase (Homo sapiens), sequence (P31749 whole entry): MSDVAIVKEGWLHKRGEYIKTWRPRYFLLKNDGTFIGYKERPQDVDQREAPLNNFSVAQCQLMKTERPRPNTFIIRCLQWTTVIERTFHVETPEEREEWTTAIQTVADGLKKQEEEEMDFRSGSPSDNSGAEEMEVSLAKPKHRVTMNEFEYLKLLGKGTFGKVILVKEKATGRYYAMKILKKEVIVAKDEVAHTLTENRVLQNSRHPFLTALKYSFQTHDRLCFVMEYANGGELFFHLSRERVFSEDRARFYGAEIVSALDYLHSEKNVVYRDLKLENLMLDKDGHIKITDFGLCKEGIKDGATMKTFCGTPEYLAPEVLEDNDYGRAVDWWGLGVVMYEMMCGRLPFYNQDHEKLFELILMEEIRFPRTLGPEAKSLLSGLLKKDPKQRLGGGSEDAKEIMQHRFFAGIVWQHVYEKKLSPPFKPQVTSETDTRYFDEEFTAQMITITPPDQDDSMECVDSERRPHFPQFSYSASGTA

| SMILES | Activity [1] | Activity (Homo sapiens) | Activity [2] | Activity [3] | Activity [4] | Activity [5] | Activity [6] | Activity [7] | Activity [8] | Activity [9] | Activity [10] | Activity [11] | Activity [12] | Activity [13] | Activity [14] | Activity [15] |
| --- | --- | --- | --- | --- | --- | --- | --- | --- | --- | --- | --- | --- | --- | --- | --- | --- |
| Brc1c(Br)c(Br)c2[nH]nnc2c1Br | 149% | 51% | 116% | 102% | 42% | 51% | 78% | 113% | 78% | 93% | 61% | 99% | 112% | 29% | 106% | 87% |
| CCOC(=O)C1=C(C)N=c2s/c(=C\c3ccc(O)c(O)c3)c(=O)n2C1c1ccc(Cl)cc1 (stereo not drawn) | 117% | 50% | 82% | 98% | 52% | 101% | 57% | 20% | 98% | 78% | 90% | 72% | 114% | 69% | 79% | 77% |
| CCOC(=O)C1=C(C)N=c2s/c(=C\c3cc(O)c(O)c(O)c3)c(=O)n2C1c1ccc(Cl)cc1 (stereo not drawn) | 127% | 77% | 54% | 75% | 51% | 92% | 61% | 5% | 86% | 69% | 50% | 59% | 101% | 63% | 76% | 28% |
